Test results from ChEMBL document CHEMBL1157343, “Prenylated flavonoids from the heartwood of Artocarpus communis with inhibitory activity on lipopolysaccharide-induced nitric oxide production” (J Nat Prod, 2006).

Assays:
[1] = test system: RAW264.7; experiment: Cytotoxicity against mouse RAW264.7 cells by MTT assay; format: cell-based
[2] = test system: RAW264.7; experiment: Selectivity index, ratio of CC50 for mouse RAW264.7 cells to IC50 for nitric oxide production in mouse RAW264.7 cells; format: functional
[3] = test system: RAW264.7; experiment: Inhibition of LPS-induced nitric oxide production in mouse RAW264.7 cells assessed as nitrite accumulation after 20 hrs; format: functional, cell-based; conditions: RAW264.7, 20 h
Outline: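 RAW 264.7 macrophages grown in DMEM with 10% FBS and penicillin-streptomycin at 37 °C, 5% CO2. Plated at 5 × 10⁵ cells/mL in phenol-red-free 10% FBS-DMEM for 24 h, then PBS-washed, refreshed, and given 1 μg/mL LPS ± samples for 20 h. Nitrite in supernatant measured by Griess reaction at 540 nm against a sodium nitrite standard. Inhibition calculated versus vehicle control; IC50 by nonlinear regression. L-NMMA positive control.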

Compound	IC50 [1]	Ratio CC50/IC50 [2]	IC50 [3]
CC(C)=CCc1c(O)ccc2c1O[C@H](c1ccc(O)cc1O)CC2=O	47.9 µM	3.9	12.3 µM
CC1(C)C=Cc2c(ccc(C(=O)/C=C/c3ccc(O)cc3O)c2O)O1	59.2 µM	3.1	18.8 µM
COc1cc2oc3c(c(=O)c2c(O)c1/C=C/C(C)C)C(C=C(C)C)Oc1cc(O)ccc1-3 (stereo not drawn)	46.1 µM	<0.8	> 60 µM
COc1cc2oc(-c3ccc(O)cc3O)c(CC=C(C)C)c(=O)c2c(O)c1/C=C/C(C)C [ARTOCARPIN]	45.3 µM	2.4	18.7 µM
CC(C)=CC1Oc2cc(O)ccc2-c2oc3cc4c(c(O)c3c(=O)c21)C=CC(C)(C)O4 (stereo not drawn) [CUDRAFLAVONE A]	42.1 µM	1	42.1 µM
CC(C)=CCc1c(O)cc2oc(-c3ccc(O)cc3O)c(CC=C(C)C)c(=O)c2c1O [CUDRAFLAVONE C]	59.2 µM	1.1	52.3 µM
C/C(=C/Cc1c(O)ccc(C(=O)/C=C/c2ccc(O)cc2)c1O)COC(=O)/C=C/c1ccc(O)cc1 [GEMICHALCONE B]	35.1 µM	3.8	9.3 µM
COc1cc(/C=C/C(=O)OC/C(C)=C\Cc2c(O)ccc(C(=O)/C=C/c3ccc(O)cc3O)c2O)ccc1O [GEMICHALCONES C]	37.6 µM	1.6	23.9 µM
CC(C)=CCc1c(O)ccc(C(=O)/C=C/c2ccc(O)cc2)c1O [ISOBAVACHALCONE]	16.4 µM	2.6	6.4 µM
CC(C)=CCc1c(O)ccc(C(=O)/C=C/c2ccc(O)cc2O)c1O [MORACHALCONE A]	58 µM	3.5	16.4 µM
CNC(=N)NCCC[C@H](N)C(=O)O [TILARGININE]	> 50 µM	>2.6	19.2 µM
